Paper PMC5819740 (ACS chemical biology, 2017)
Where two headings read alike, the source gives them in different places.

Columns and labels:
[1] = target: T1, EcDHFR (Escherichia coli, UniProt P0ABQ4); assay: biochemical; format: biochemical; settings: for Inhibition of EcDHFR activity in single-concentration initial screen: 1mM inhibitor (Fig 2A legend)
[2] = target: T1, EcDHFR; format: binding; settings: thermal shift at single concentration of 0.5 mM small molecule, 5μM EcDHFR
[3] = target: T1, EcDHFR; format: biochemical; settings: lower substrate, global non-linear fits
[4] = target: EcDHFR L28R mutant; assay: DHFR inhibition assay on drug-resistant single mutant; format: biochemical, Escherichia coli; settings: L28R mutant vs wild-type
Summary of the method: (§1)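 Purified recombinant E. coli DHFR (wild-type, or L28R, A26T/L28R, P21L/L28R mutants) in 100mM HEPES pH 7.3 at ~22 °C with 60 μM NADPH, 50 μM H2F and varied test compound; wild-type enzyme at 16.7nM. Reactions were enzyme-started, and NADPH consumption was followed at 340 nm for 100 s (initial rates, <5% product), corrected for non-enzymatic NADPH loss. Run in duplicate; IC50 fitted to y = 100%/[1+(I/IC50)].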

[5] = target: EcDHFR A26T/L28R mutant; assay: DHFR inhibition assay on drug-resistant double mutant; format: biochemical, Escherichia coli; settings: A26T/L28R mutant vs wild-type
Summary of the method: as §1

[6] = target: EcDHFR P21L/L28R mutant; assay: as above; format: biochemical, Escherichia coli; settings: P21L/L28R mutant vs wild-type
Summary of the method: as §1

[7] = target: T1, EcDHFR; settings: cited from earlier work
[8] = Insolubility limit in growth assay medium; settings: 30 °C, aqueous buffer, kinetic from dmso stock
[9] = system: E. coli cultures; assay: Rescue of growth by metabolic complement folAmix; format: cell-based; settings: M9-media supplemented with folAmix; different resveratrol concentrations
[10] = system: Escherichia coli; settings: read-out: estimated IC50 (antibacterial activity); cited from earlier work
[11] = system: E. coli strain with chromosomal folA replaced by mutant L28R; settings: cited from earlier work
[12] = 60μM NADPH, 50μM H2F, 100mM HEPES pH 7.3, 16.7nM EcDHFR, ± S.E.
[13] = substrate H2F, saturating NADPH

T1 sequence (P0ABQ4 whole entry): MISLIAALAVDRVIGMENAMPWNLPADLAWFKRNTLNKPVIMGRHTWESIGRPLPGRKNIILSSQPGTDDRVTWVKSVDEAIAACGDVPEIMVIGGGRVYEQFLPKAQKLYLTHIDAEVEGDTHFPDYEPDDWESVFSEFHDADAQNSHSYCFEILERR

**Q.** What does the source list for O=S(=O)(O)c1cc(N=C=S)ccc1C=Cc1ccc(N=C=S)cc1S(=O)(=O)O [DIDS]?
**A.** IC50 [1, 12]: 51 ± 1.7 µM; Inhibition of EcDHFR activity in single-concentration initial screen [1]: showed inhibition

**Q.** With O=[N+]([O-])c1ccc(/C=C/c2ccc([N+](=O)[O-])cc2S(=O)(=O)O)c(S(=O)(=O)O)c1 [DNDS, dinitro disulfonic acid] as the compound, how does the IC50 [1, 12] read?
**A.** 45.3 ± 10.1 µM

**Q.** What about the “Inhibition of EcDHFR activity in single-concentration initial screen” value [1] of the same compound?
**A.** showed inhibition

**Q.** And the ΔTm [2]?
**A.** 1.9 °C

**Q.** What does the source list for Nc1ccc(C=Cc2ccc(N)cc2S(=O)(=O)O)c(S(=O)(=O)O)c1 [flavonic acid]?
**A.** IC50 [1, 12]: 36.7 ± 3.1 µM; Inhibition of EcDHFR activity in single-concentration initial screen [1]: showed inhibition; αKi [3, 13]: 76.25 ± 6.82 µM

**Q.** With COc1ccc(CC(=O)c2ccc(O)cc2O)cc1 [ononetin] as the compound, how does the IC50 [1] read?
**A.** 83.4 ± 1.1 µM

**Q.** What about the Ki [1] of the same compound?
**A.** 83.4 µM

**Q.** What about the “Inhibition of EcDHFR activity in single-concentration initial screen” value [1] of the same compound?
**A.** inhibits the enzyme

**Q.** What about the “Inhibition Mechanism” value ([3]; NADPH titrated at saturating H2F) of the same compound?
**A.** uncompetitive inhibition

**Q.** What about the αKi [3, 13] of the same compound?
**A.** 111.2 ± 12.37 µM

**Q.** And the αKi ([3]; substrate NADPH, saturating H2F)?
**A.** 113.2 ± 13.1 µM

**Q.** And the “IC50 curve compared with wild-type enzyme” value [4]?
**A.** superimposable

**Q.** And the “IC50 curve compared with wild-type enzyme” value [5]?
**A.** superimposable

**Q.** What about the “IC50 curve compared with wild-type enzyme” value [6] of the same compound?
**A.** superimposable

**Q.** And the “Binding to EcDHFR by DSF” value [7]?
**A.** showed binding to EcDHFR

**Q.** Which solubility [8] does the source give for Oc1cc(O)cc(/C=C/c2ccc(O)cc2O)c1 [oxyresveratrol] here?
**A.** ≤ 250 µM

**Q.** What does the source list for Oc1ccc(/C=C/c2cc(O)cc(O)c2)cc1 [resveratrol]?
**A.** IC50 [1]: 95.7 ± 3 µM; Ki [1]: 95.7 µM; Inhibition of EcDHFR activity in single-concentration initial screen [1]: showed inhibition; αKi [3, 13]: 88.30 ± 6.02 µM; IC50 curve compared with wild-type enzyme [4]: superimposable; IC50 curve compared with wild-type enzyme [5]: superimposable; IC50 curve compared with wild-type enzyme [6]: superimposable; Effect of folAmix on growth of inhibited cells [9]: fully restores growth; IC50 [10]: 250 µM; solubility [8]: ≤ 250 µM

**Q.** Which “Increase in resistance conferred by L28R variant” value [11] does the source give for COc1cc(Cc2cnc(N)nc2N)cc(OC)c1OC [trimethoprim] here?
**A.** approximately 50 fold
